# Tb MetRS inh: blocks T. brucei methionyl-tRNA synthetase activity. purified T. brucei MetRS, ATP depletion, Kinase-Glo luminescence. inhibition, % at 11.9 µM. hit rate 0.4% among 360,000. AID 624268;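 active = inhibition above a per-plate cutoff of the control wells' mean inhibition plus 3 SD, cut at about 5.5% in these data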;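 also: 0% = DMSO wells median and 100% = median of wells with control inhibitor compound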
#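 System: purified T. brucei MetRS enzyme / Detection: Kinase-Glo luciferase luminescence reporting remaining unconsumed ATP / Medium: HEPES buffer with MgCl2, KCl, DTT, spermine, BSA, pyrophosphatase / Replication: singlicate, one well per compound / Evaluation: percent inhibition relative to median high and low control wells / Schedule: 2 h aminoacylation at 25 °C after 15 min preincubation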
# PLC-gamma1 inh: inhibitors of human phospholipase C gamma1; P19174; purified PLC-gamma1, fluorogenic substrate, fluorescence; inhibition, % at 12.2 µM; hit rate 0.84% among 370,000; in the data active = inhibition above about 9.5%
# ADAM17 inh: inhibitors of human ADAM17. P78536. recombinant ADAM17, EDANS/DABCYL FRET peptide cleavage. inhibition, % at 6.95 µM. hit rate 0.83% among 370,000;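 active = inhibition above the mean of compounds lying between control limits plus 3 SD, set per campaign, cut at about 8.5% in these data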;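 also: 0% = DMSO-only wells as the low control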
# Target sequence (P78536 215-824 limits assumed): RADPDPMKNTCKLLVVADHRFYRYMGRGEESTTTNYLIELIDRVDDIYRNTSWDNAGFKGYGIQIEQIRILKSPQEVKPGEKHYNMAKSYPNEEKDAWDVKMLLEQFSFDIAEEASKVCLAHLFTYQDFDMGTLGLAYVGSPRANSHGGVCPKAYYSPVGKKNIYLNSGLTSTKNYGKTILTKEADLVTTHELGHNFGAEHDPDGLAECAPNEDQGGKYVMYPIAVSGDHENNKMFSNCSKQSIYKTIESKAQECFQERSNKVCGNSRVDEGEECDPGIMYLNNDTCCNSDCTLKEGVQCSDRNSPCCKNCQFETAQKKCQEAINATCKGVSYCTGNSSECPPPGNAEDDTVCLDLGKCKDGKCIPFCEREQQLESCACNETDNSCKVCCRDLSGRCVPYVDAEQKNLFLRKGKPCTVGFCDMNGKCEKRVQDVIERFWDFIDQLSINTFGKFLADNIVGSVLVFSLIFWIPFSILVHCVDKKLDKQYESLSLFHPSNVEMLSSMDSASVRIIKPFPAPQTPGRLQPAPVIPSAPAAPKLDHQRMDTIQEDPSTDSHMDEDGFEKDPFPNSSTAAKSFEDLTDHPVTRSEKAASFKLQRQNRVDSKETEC
# ADAM10 inh: inhibits human ADAM10; O14672; recombinant ADAM10, EDANS/DABCYL FRET peptide cleavage, 3 h; inhibition, % at 7 µM; hit rate 0.62% among 370,000; AID 720582;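 active = inhibition above a per-campaign cutoff equal to the mean of compounds falling between control-based bounds plus 3 SD, cut at about 20% in these data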;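 also: 0% = DMSO wells while the 100% control is not disclosed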
# PLCb3 inh: PLC-beta3 (human) inhibition, primary screen; Q01970; inhibition, % at 12.2 µM; Purified PLC-beta3, fluorogenic substrate, fluorescence; hit rate 0.18% among 370,000; in the data active = inhibition above about 11%;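 also: 0% = median of compound wells on plate and 100% = full blocker control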
# ADAM10 confirm: confirmation of inhibitors of human ADAM10 | hit rate 1% among 2,100 | shares compounds with ADAM10 inh | inhibition, % at 6.95 µM | ADAM10 QFRET peptide cleavage, EDANS fluorescence;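 active = inhibition above about 20% chosen separately for each screening run, limit read from the data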;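 also: 0% = DMSO wells and 100% = marimastat wells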
# ADAM17 counter: counter-screen for ADAM10 exosite inhibitors: inhibitors of human ADAM17. ADAM17 QFRET peptide cleavage, EDANS fluorescence. hit rate 0.5% among 2,100. inhibition, % at 6.95 µM. shares compounds with ADAM10 inh;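 active = mean triplicate inhibition above the solvent-only control wells' mean plus 3 SD, cut at about 12% in these data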;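 also: 0% = DMSO wells and 100% = marimastat wells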
# The depositor's hits bear a star; nt = no result given. Shown are actives, neighbours in structure and some others; about 2.3% of the full set was active somewhere.
SMILES,Tb MetRS inh,PLC-gamma1 inh,ADAM17 inh,ADAM10 inh,PLCb3 inh,ADAM10 confirm,ADAM17 counter
CC(C)CC1NC(=S)N(Cc2ccccc2)C1=O (configuration not stated),-1,3,0,-6,4,nt,nt
COc1cccc(-c2ncc3ccccc3c2COC(=O)c2ccc(C(C)(C)C)cc2)c1,0,1,-2,1,-4,nt,nt
COc1ccc(N2CCN(S(=O)(=O)CCNC(=O)C3CCCCC3)CC2)cc1,0,3,1,-1,-3,nt,nt
C[C@@H]1CN([C@H](C)CO)C(=O)c2cc(NC(=O)Nc3ccccc3)ccc2O[C@@H](C)CCCCO[C@H]1CN(C)S(=O)(=O)c1ccc(F)cc1,nt,0,8,20*,2,6,2
Cc1cc(C)nc(NC(=S)N2CCN(c3ncc(C(F)(F)F)cc3Cl)CC2)c1,nt,0,-2,5,1,nt,nt
O=C(CSc1nnc(COc2ccc(F)cc2)o1)N1c2ccccc2CCc2ccccc21,0,2,8,20*,-3,7,2
CNC(=S)NNC(=O)c1noc(C)c1C(=O)N1CCN(C(c2ccccc2)c2ccccc2)CC1,-1,7,6,32*,10,-1,0
Cc1ccc(CNC(=O)CCn2nc(-c3ccc(Cl)cc3)ccc2=O)cc1,0,1,-3,-3,-1,nt,nt
CC(Nc1ccc(Cl)cc1)c1cc(Cl)ccc1O (configuration not stated),0,7,8,23*,3,3,1
O=C(Nc1ccc(Oc2ccc3ccccc3c2)cc1)c1ccco1,0,1,2,23*,0,9,3
CC(C)(C)n1nc2c(c1NC(=O)C1CC(=O)N(c3ccc(Cl)cc3)C1)CS(=O)(=O)C2 (configuration not stated),0,-2,0,-3,-3,nt,nt
O=C(c1ccc(C#Cc2ccccc2)o1)N1CCN(c2ccccn2)CC1,-2,-16,6,22*,-17,4,1
CC(=O)Nc1cccc(C(=O)Nc2cc(C(F)(F)F)ccc2-n2cncn2)c1,1,4,2,1,0,nt,nt
COc1ccc(NC(=O)CC2C(=O)N(C)C(=S)N2Cc2cccs2)cc1 (configuration not stated),0,3,1,7,3,nt,nt
O=C(NC1CCCCN(Cc2ccc(Cl)cc2)C1=O)C(c1ccccc1)c1ccccc1 (configuration not stated),nt,2,4,22*,0,6,4
O=C1CSC(=S)N1Cc1cccs1,0,-6,-1,3,-10,nt,nt
O=C1c2ccccc2C(=O)c2c(/C=C/N3CCCCC3)ccnc21,0,-2,-3,-1,2,nt,nt
COc1ccc2c(c1)[C@H]1[C@H](CO2)[C@H](c2ccccc2)[C@]2(C)C(=O)Nc3ccc(C)cc3C(=O)N12,0,-3,0,28*,-8,10,3
Cc1ccc(NC(=O)CN2CCOCC2)cc1,1,3,2,6,4,nt,nt
O=C(CCc1ccccc1)N[C@H]1[C@@H](OC(=O)c2ccc([N+](=O)[O-])cc2)CCC[C@]12C(=O)N(Cc1ccccc1)c1ccccc12,nt,0,-1,-10,4,nt,nt
O=[N+]([O-])c1ccccc1S(=O)(=O)N1CCN(Cc2ccsc2)CC1,0,4,1,3,6,nt,nt
Cc1ccc(N2CC(C(=O)NCc3ccc4c(c3)OCO4)CC2=O)cc1C (configuration not stated),0,-5,-3,-5,-5,nt,nt
NC(=O)[C@@H]1CC2(CC(c3cccc(NC(=O)CC(c4ccccc4)c4ccccc4)c3)=NO2)CN1C(=O)COc1ccc(Cl)cc1 (some centres not stated),0,7,8,23*,2,14,4
Fc1ccc(NC(=S)Nc2cc(-c3ccccc3)[nH]n2)cc1Cl,0,-1,5,22*,-9,10,3
CCOC(=O)c1c(NC(=O)CSc2n[nH]c(-c3ccco3)n2)sc(C)c1C,-1,-4,4,22*,-5,0,0
SMILES,Tb MetRS inh,PLC-gamma1 inh,ADAM17 inh,ADAM10 inh,PLCb3 inh,ADAM10 confirm,ADAM17 counter
CCCS(=O)(=O)NC(=O)C1(C)CCCN(C(=O)c2ccc(C#N)cc2)C1 (configuration not stated),0,1,-1,0,3,nt,nt
Cc1ccc(NS(=O)(=O)c2ccc(NC(=O)c3cccc(NC(=O)C(C)C)c3)cc2)cc1,-2,-2,6,24*,-1,3,1
CN(C)S(=O)(=O)c1cccc(NC(=O)COC(=O)CCSc2ccc(Cl)cc2)c1,0,3,8,21*,1,3,1
CCN(c1ccccc1)S(=O)(=O)c1ccc(N2CCN(c3ccc(O)cc3)CC2)nc1,0,-2,3,25*,-1,6,1
CCCCC(=O)NC(=S)Nc1ccc(S(=O)(=O)N2CCCC2)cc1,-1,2,1,72*,1,0,0
CC(=O)N1c2ccc(S(=O)(=O)NCC3CCC(C(=O)NCc4ccc(C)cc4)CC3)cc2CC1C (configuration not stated),0,-17,-2,74*,-5,0,0
CCCCNC(=O)C[C@H]1C[C@@]2(C(=O)OC)C(=C[C@H](C(C)(C)C)O[C@@H]2C)N(CCc2ccc(OC)c(OC)c2)C1=O,nt,0,4,9,3,nt,nt
Cc1nn(C)c(C(=O)N/N=C/c2cccc(Oc3ccccc3)c2)c1Br,0,5,1,24*,-2,3,1
O=C(Nc1ccccc1C(=O)N1CCCC1)c1ccccc1,-1,0,-4,-6,-1,nt,nt
CCCCCN1CCCCC(NC(=O)c2cccc(C(F)(F)F)c2)C1=O (configuration not stated),nt,-2,-2,-3,0,nt,nt
Clc1ccccc1-c1nc(-c2ccc(Br)o2)no1,0,-2,-5,-9,-6,nt,nt
CCc1nc2ccccc2c(C(=O)OCC(=O)Nc2cccc(S(=O)(=O)N3CCOCC3)c2)c1C,1,8,5,22*,7,3,1
CC[C@]12c3[nH]c4ccc(Cl)cc4c3CCN1C(=O)[C@@H](CC(=O)NCc1cccc(C(F)(F)F)c1)C[C@@H]2C(=O)N1CCN(C(=O)c2ccco2)CC1,-1,5,3,23*,0,0,2
C=CC[C@H](CC(=O)NCCO)C(=O)N[C@@H](COC(=O)[C@@H](CC=C)CC(=O)OC(C)(C)C)Cc1c[nH]c2ccccc12,0,2,0,2,1,nt,nt
